Source: ChEMBL document CHEMBL3808300, “Atropisomer Control in Macrocyclic Factor VIIa Inhibitors” (J Med Chem, 2016)

How the values were obtained:
Kallikrein-1 = Kallikrein-1 (Homo sapiens, UniProt P06870); assay: Inhibition of purified human tissue kallikrein 1 using H-D-Val-Leu-Arg-AFC as substrate
Summary of the method: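 Uses purified human tissue kallikrein 1 at 37 °C. Ki is averaged from two independent experiments. The procedure follows an earlier published protocol.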

Coagulation factor XI = Coagulation factor XI (Homo sapiens, UniProt P03951); assay: Inhibition of purified human factor 11a after 30 to 60 mins
Chain of Coagulation factor XI (P03951 19-387 limits assumed): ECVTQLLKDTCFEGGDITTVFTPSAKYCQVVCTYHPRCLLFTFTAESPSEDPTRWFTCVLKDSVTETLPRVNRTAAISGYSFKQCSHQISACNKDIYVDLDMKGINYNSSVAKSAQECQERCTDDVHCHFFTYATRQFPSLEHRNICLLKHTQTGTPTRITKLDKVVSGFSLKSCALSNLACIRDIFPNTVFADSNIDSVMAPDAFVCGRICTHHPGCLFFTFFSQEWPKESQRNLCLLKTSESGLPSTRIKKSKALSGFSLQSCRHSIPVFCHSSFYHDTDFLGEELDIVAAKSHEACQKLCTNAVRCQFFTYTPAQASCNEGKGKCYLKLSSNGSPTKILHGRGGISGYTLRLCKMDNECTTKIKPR
Chain of Coagulation factor XI (P03951 388-625 limits assumed): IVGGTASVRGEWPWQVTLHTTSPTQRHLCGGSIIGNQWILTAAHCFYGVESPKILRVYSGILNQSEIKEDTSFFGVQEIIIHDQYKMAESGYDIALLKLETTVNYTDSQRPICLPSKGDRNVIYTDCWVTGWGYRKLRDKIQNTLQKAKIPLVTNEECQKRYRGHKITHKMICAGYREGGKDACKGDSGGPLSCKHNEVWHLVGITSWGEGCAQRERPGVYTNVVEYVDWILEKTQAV
Summary of the method: (§1)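 Purified human enzyme, run at 25 °C. The reported Ki is the average of two experiments. The full protocol follows a previously published method.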

[1] = biological target: Coagulation factor VII/tissue factor (Homo sapiens, UniProt P08709); assay: Inhibition of recombinant human Tissue factor/factor 7a using S2288 as substrate after 30 to 60 mins; type: protein-complex assay
Chain of Coagulation factor VII/tissue factor (P08709 61-212 limits assumed): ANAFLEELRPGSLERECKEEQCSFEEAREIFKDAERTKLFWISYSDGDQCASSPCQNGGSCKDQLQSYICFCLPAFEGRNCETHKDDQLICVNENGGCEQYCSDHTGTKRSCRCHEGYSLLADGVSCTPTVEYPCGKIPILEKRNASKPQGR
Chain of Coagulation factor VII/tissue factor (P08709 213-466 limits assumed): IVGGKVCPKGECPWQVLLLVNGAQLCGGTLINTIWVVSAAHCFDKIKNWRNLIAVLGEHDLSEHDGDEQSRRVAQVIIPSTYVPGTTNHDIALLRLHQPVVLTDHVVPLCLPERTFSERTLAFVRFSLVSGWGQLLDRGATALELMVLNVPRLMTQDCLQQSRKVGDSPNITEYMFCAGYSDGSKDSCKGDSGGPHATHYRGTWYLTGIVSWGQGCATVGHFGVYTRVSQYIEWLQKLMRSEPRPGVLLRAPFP
Chain of Coagulation factor VII/tissue factor (P13726 33-295 partner limits assumed): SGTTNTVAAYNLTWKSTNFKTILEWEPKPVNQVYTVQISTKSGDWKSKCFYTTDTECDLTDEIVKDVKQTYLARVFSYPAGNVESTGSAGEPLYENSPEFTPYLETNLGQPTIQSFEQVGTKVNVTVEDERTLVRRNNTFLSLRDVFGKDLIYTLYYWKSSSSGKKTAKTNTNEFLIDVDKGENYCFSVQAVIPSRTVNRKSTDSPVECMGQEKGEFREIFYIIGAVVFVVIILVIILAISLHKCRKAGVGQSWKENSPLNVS
Summary of the method: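 Enzyme is recombinant human TF/FVIIa complex, assayed at 25 °C. Ki is the mean of two experiments, and the method is the published protocol.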

Prothrombin = Prothrombin (Homo sapiens, UniProt P00734); assay: Inhibition of purified human thrombin after 30 to 60 mins; summary of the method: as §1
Trypsin = Trypsin (Homo sapiens, UniProt P07477+P07478+P35030); assay: Inhibition of purified human trypsin after 30 to 60 mins; type: protein assay; summary of the method: as §1
Coagulation factor X = Coagulation factor X (Homo sapiens, UniProt P00742); assay: Inhibition of purified human factor 10a using S2765 as substrate after 30 to 60 mins; summary of the method: as §1
Chain of Coagulation factor X (P00742 41-179 limits assumed): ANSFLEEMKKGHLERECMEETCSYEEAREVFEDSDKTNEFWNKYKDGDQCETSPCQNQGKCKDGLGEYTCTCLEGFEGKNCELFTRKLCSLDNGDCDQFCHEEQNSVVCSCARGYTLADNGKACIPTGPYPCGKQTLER
Chain of Coagulation factor X (P00742 235-488 limits assumed): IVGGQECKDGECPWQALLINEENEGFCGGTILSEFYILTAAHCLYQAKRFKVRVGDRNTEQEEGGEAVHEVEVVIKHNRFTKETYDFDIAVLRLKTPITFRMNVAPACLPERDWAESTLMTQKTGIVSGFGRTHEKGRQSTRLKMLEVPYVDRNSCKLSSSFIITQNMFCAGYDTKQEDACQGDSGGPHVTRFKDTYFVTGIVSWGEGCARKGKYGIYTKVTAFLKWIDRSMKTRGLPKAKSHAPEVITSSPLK

Chain of Kallikrein-1 (P06870 whole entry): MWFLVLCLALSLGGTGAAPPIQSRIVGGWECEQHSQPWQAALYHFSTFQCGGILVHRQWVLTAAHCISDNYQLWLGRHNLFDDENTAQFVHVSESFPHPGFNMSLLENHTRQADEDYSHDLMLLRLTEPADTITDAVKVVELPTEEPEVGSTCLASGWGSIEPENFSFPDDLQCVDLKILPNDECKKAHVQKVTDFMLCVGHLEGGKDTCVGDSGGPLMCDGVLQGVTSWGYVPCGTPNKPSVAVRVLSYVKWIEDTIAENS

| Ki (Kallikrein-1) | Ki (Coagulation factor XI) | Ki [1] | Ki (Prothrombin) | Ki (Trypsin) | Ki (Coagulation factor X) | Structure (SMILES) |
| --- | --- | --- | --- | --- | --- | --- |
| 0.025 µM | 9.1 µM | 0.14 µM | 4.7 µM | > 6.2 µM | 4.5 µM | C[C@H]1COC(=O)Nc2cccc(c2)CNC(=O)C(Nc2ccc3c(N)nccc3c2)c2ccc1cc2 (stereo partly drawn) |
| – | 10.8 µM | – | > 13 µM | – | 2.6 µM | CC1COC(=O)Nc2cccc(c2)CNC(=O)C(Nc2ccc3c(N)nccc3c2)c2ccc1cc2 (stereo not drawn) |
| 0.031 µM | > 14.2 µM | 4.51 µM | > 11.5 µM | > 10 µM | > 13.3 µM | Cc1cc2ccc1[C@@H](C)COC(=O)Nc1cccc(c1)CNC(=O)[C@H]2Nc1ccc2c(N)nccc2c1 |
| 0.004 µM | > 11 µM | 1.45 µM | 7.4 µM | > 6.2 µM | 6.8 µM | C[C@@H]1COC(=O)Nc2cccc(c2)CNC(=O)C(Nc2ccc3c(N)nccc3c2)c2ccc1cc2 (stereo partly drawn) |
| 0.035 µM | 5.7 µM | 0.51 µM | > 13 µM | 3.5 µM | 0.61 µM | Nc1nccc2cc(NC3C(=O)NCc4cccc(c4)NC(=O)OCCc4ccc3cc4)ccc12 (stereo not drawn) |
| 0.025 µM | > 14.2 µM | 0.0014 µM | > 11.5 µM | > 10 µM | > 13.3 µM | Cc1cc2ccc1[C@@H](C)COC(=O)Nc1cccc(c1)CNC(=O)[C@@H]2Nc1ccc2c(N)nccc2c1 |
